Experimental data taken from ChEMBL document CHEMBL1287654, “Anticancer activity of N-bis(trifluoromethyl)alkyl-N'-(polychlorophenyl) and N'-(1,2,4-triazolyl) ureas” (2010).

Key:
Assay type in all cases: functional
Malme-3M = assay: Growth inhibition of human MALME-3M cells after 48 hrs by sulforhodamine B assay
How it was run: (§1)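 NCI 60-cell-line main test over a five-log dose range. GI50 is the molar concentration giving half-growth inhibition, reported as log molar. Subpanel values are median GI50 across that subpanel's lines. Where 50% inhibition was not reached within the tested interval, the highest tested concentration was used.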

SW-620 = assay: Growth inhibition of human SW620 cells after 48 hrs by sulforhodamine B assay; conditions: SW-620, 48 h
How it was run: (§2)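 NCI 60-cell-line main screen across nine tumor types, with five log dose range per compound. GI50 is the molar concentration giving half growth inhibition, reported as the log of the molar concentration that inhibits 50% net cell growth.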

786-0 = assay: Growth inhibition of human 786-0 cells after 48 hrs by sulforhodamine B assay; conditions: 786-0, 48 h; how it was run: as §1
HCC 2998 = assay: Growth inhibition of human HCC2998 cells after 48 hrs by sulforhodamine B assay; conditions: HCC 2998, 48 h; how it was run: as §1
HL-60(TB) = assay: Growth inhibition of human HL-60(TB) cells after 48 hrs by sulforhodamine B assay; conditions: HL-60, 48 h
How it was run: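 NCI 60-cell-line panel run over a five-log dose range. GI50 is reported as the log of the molar concentration giving 50% net cell-growth inhibition, from dose-response against untreated controls. Where that effect was not reached within the concentration interval, the highest tested concentration was used in the calculation.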

MCF7 [1] = assay: Growth inhibition of human MCF7 cells after 48 hrs by sulforhodamine B assay; conditions: MCF7, 48 h; how it was run: as §1
A549 = assay: Growth inhibition of human A549 cells after 48 hrs by sulforhodamine B assay; conditions: A549, 48 h; how it was run: as §1
M14 = assay: Growth inhibition of human M14 cells after 48 hrs by sulforhodamine B assay; conditions: M14, 48 h; how it was run: as §1
BT-549 = assay: Growth inhibition of human BT549 cells after 48 hrs by sulforhodamine B assay; conditions: BT-549, 48 h; how it was run: as §1
NCI-H522 = assay: Growth inhibition of human NCI-H522 cells after 48 hrs by sulforhodamine B assay; conditions: NCI-H522, 48 h; how it was run: as §1
CAKI-1 = assay: Growth inhibition of human Caki1 cells after 48 hrs by sulforhodamine B assay; conditions: CAKI-1, 48 h; how it was run: as §1
SR = assay: Growth inhibition of human SR cells after 48 hrs by sulforhodamine B assay; how it was run: as §2
SNB-19 = assay: Growth inhibition of human SNB19 cells after 48 hrs by sulforhodamine B assay; conditions: SNB-19, 48 h; how it was run: as §2
[2] = Growth inhibition of human non-small lung cancer cell after 48 hrs by sulforhodamine B assay; conditions: Cancer cell lines
How it was run: (§3)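 Subpanel median growth inhibitory concentration: the average sensitivity of each tumor-type subpanel of the NCI 60-cell-line panel, derived from per-cell-line GI50 values. GI50 values came from a five log dose range and are expressed as log molar concentration for 50% net growth inhibition.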

[3] = Growth inhibition of human Hs 578T cells after 48 hrs by sulforhodamine B assay; how it was run: as §1
SK-MEL-2 = assay: Growth inhibition of human SK-MEL-2 cells after 48 hrs by sulforhodamine B assay; conditions: SK-MEL-2, 48 h; how it was run: as §1
HOP-62 = assay: Growth inhibition of human HOP62 cells after 48 hrs by sulforhodamine B assay; conditions: HOP-62, 48 h; how it was run: as §1
NCI/ADR-RES = assay: Growth inhibition of human NCI/ADR-RES cells after 48 hrs by sulforhodamine B assay; how it was run: as §1
OVCAR-3 = assay: Growth inhibition of human OVCAR-3 cells after 48 hrs by sulforhodamine B assay; conditions: OVCAR-3, 48 h; how it was run: as §1
HT-29 = assay: Growth inhibition of human HT-29 cells after 48 hrs by sulforhodamine B assay; conditions: HT-29, 48 h; how it was run: as §1
LOX IMVI = assay: Growth inhibition of human LOXIMVI cells after 48 hrs by sulforhodamine B assay; how it was run: as §1
SK-MEL-5 = assay: Growth inhibition of human SK-MEL-5 cells after 48 hrs by sulforhodamine B assay; conditions: SK-MEL-5, 48 h; how it was run: as §1
UACC-62 = assay: Growth inhibition of human UACC62 cells after 48 hrs by sulforhodamine B assay; conditions: UACC-62, 48 h; how it was run: as §2
UACC-257 = assay: Growth inhibition of human UACC257 cells after 48 hrs by sulforhodamine B assay; conditions: UACC-257, 48 h; how it was run: as §2
SN12C = assay: Growth inhibition of human SN12C cells after 48 hrs by sulforhodamine B assay; how it was run: as §2
DU-145 = assay: Growth inhibition of human DU145 cells after 48 hrs by sulforhodamine B assay; conditions: DU-145, 48 h; how it was run: as §1
OVCAR-5 = assay: Growth inhibition of human OVCAR5 cells after 48 hrs by sulforhodamine B assay; conditions: OVCAR-5, 48 h; how it was run: as §1
[4] = Growth inhibition of human breast cancer cell after 48 hrs by sulforhodamine B assay; conditions: Cancer cell lines; how it was run: as §3
PC-3 = assay: Growth inhibition of human PC3 cells after 48 hrs by sulforhodamine B assay; conditions: PC-3, 48 h; how it was run: as §1
NCI-H460 [5] = assay: Growth inhibition of human NCI-H460 cells after 48 hrs by sulforhodamine B assay; conditions: NCI-H460, 48 h; how it was run: as §1
[6] = Growth inhibition of human melanoma cell after 48 hrs by sulforhodamine B assay; how it was run: as §3
K562 = assay: Growth inhibition of human K562 cells after 48 hrs by sulforhodamine B assay; conditions: K562, 48 h; how it was run: as §1
MCF7 [7] = assay: Growth inhibition of human MCF7 cells assessed as cell growth at 100 uM after 48 hrs by sulforhodamine B assay relative to control; conditions: MCF7, 48 h, read-out: Activity
How it was run: (§4)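 One-dose pre-test on MCF7, NCI-H460 and SF-268. Cells were inoculated and pre-incubated on a microtiter plate, then given a single 10^-4 M dose and incubated 48 h. Growth was read spectrophotometrically and expressed as percent of untreated control cells; negative values indicate cell kill.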

OVCAR-4 = assay: Growth inhibition of human OVCAR4 cells after 48 hrs by sulforhodamine B assay; conditions: OVCAR-4, 48 h; how it was run: as §1
MDA-MB-231 = assay: Growth inhibition of human MDA-MB-231 cells after 48 hrs by sulforhodamine B assay; conditions: MDA-MB-231, 48 h; how it was run: as §1
[8] = Growth inhibition of human ovarian cancer cell after 48 hrs by sulforhodamine B assay; conditions: Cancer cell lines; how it was run: as §3
SK-OV-3 = assay: Growth inhibition of human SKOV3 cells after 48 hrs by sulforhodamine B assay; conditions: SK-OV-3, 48 h; how it was run: as §1
MDA-MB-435 = assay: Growth inhibition of human MDA-MB-435 cells after 48 hrs by sulforhodamine B assay; conditions: MDA-MB-435, 48 h; how it was run: as §1
ACHN = assay: Growth inhibition of human ACHN cells after 48 hrs by sulforhodamine B assay; how it was run: as §1
NCI-H460 [9] = assay: Growth inhibition of human NCI-H460 cells assessed as cell growth at 100 uM after 48 hrs by sulforhodamine B assay relative to control; conditions: NCI-H460, 48 h, read-out: Activity; how it was run: as §4
SF-539 = assay: Growth inhibition of human SF539 cells after 48 hrs by sulforhodamine B assay; conditions: SF-539, 48 h; how it was run: as §1
HOP-92 = assay: Growth inhibition of human HOP92 cells after 48 hrs by sulforhodamine B assay; conditions: HOP-92, 48 h; how it was run: as §1

CCC(NC(=O)Nc1cc(Cl)ccc1Cl)(C(F)(F)F)C(F)(F)F showed a GI50 (Malme-3M) of 8.13 µM, a GI50 (SW-620) of 5.25 µM and a GI50 (786-0) of 4.37 µM. For the same compound, the GI50 (HCC 2998) was 1.15 µM, the GI50 (HL-60(TB)) was 4.17 µM and the GI50 (MCF7 [1]) was 7.24 µM. The GI50 (A549) was 3.47 µM, the GI50 (M14) was 5.13 µM and the GI50 (BT-549) was 10.5 µM. For the same compound, the GI50 (NCI-H522) was 2.82 µM, the GI50 (CAKI-1) was 4.57 µM and the GI50 (SR) was 3.39 µM. For the same compound, the GI50 (SNB-19) was 4.68 µM, the GI50 [2] was 3.72 µM and the GI50 [3] was 5.25 µM. It also gave a GI50 (SK-MEL-2) of 2.19 µM, a GI50 (HOP-62) of 10.7 µM and a GI50 (NCI/ADR-RES) of 4.17 µM. For the same compound, the GI50 (OVCAR-3) was 3.09 µM, the GI50 (HT-29) was 3.31 µM and the GI50 (LOX IMVI) was 4.07 µM. The GI50 (SK-MEL-5) was 6.61 µM, the GI50 (UACC-62) was 4.17 µM and the GI50 (UACC-257) was 4.79 µM. The GI50 (SN12C) was 2.82 µM, the GI50 (DU-145) was 4.68 µM and the GI50 (OVCAR-5) was 4.79 µM. For the same compound, the GI50 [4] was 5.5 µM, the GI50 (PC-3) was 2.19 µM and the GI50 (NCI-H460 [5]) was 2.19 µM. It also gave a GI50 [6] of 5.25 µM, a GI50 (K562) of 3.55 µM and a growth at 100 µM (MCF7 [7]) of -89%. It also gave a GI50 (OVCAR-4) of 5.62 µM, a GI50 (MDA-MB-231) of 3.31 µM and a GI50 [8] of 5.5 µM. For the same compound, the GI50 (SK-OV-3) was 10.7 µM, the GI50 (MDA-MB-435) was 5.13 µM and the GI50 (ACHN) was 3.89 µM. The growth at 100 µM (NCI-H460 [9]) was -100%, the GI50 (SF-539) was 9.55 µM and the GI50 (HOP-92) was 4.68 µM.
Work on CC(NC(=O)Nc1cc(Cl)ccc1Cl)(C(F)(F)F)C(F)(F)F yielded a GI50 (Malme-3M) of 17.8 µM, a GI50 (SW-620) greater than 100 µM and a GI50 (786-0) of 9.77 µM. For the same compound, the GI50 (HCC 2998) was 3.8 µM, the GI50 (HL-60(TB)) was 17.4 µM and the GI50 (MCF7 [1]) was 11.7 µM. It also gave a GI50 (A549) of 5.62 µM, a GI50 (M14) greater than 100 µM and a GI50 (BT-549) greater than 100 µM. The GI50 (NCI-H522) was 3.09 µM, the GI50 (CAKI-1) was 19.1 µM and the GI50 (SR) was 7.41 µM. The GI50 (SNB-19) was greater than 100 µM, the GI50 [2] was 9.77 µM and the GI50 [3] was 3.16 µM. For the same compound, the GI50 (SK-MEL-2) was 12.3 µM, the GI50 (HOP-62) was 63.1 µM and the GI50 (NCI/ADR-RES) was 5.89 µM. For the same compound, the GI50 (OVCAR-3) was 4.17 µM, the GI50 (HT-29) was 3.72 µM and the GI50 (LOX IMVI) was 7.76 µM. The GI50 (SK-MEL-5) was 25.1 µM, the GI50 (UACC-62) was greater than 100 µM and the GI50 (UACC-257) was 75.9 µM. It also gave a GI50 (SN12C) of 8.71 µM, a GI50 (DU-145) of 9.55 µM and a GI50 (OVCAR-5) greater than 100 µM. It also gave a GI50 [4] of 61.7 µM, a GI50 (PC-3) of 3.47 µM and a GI50 (NCI-H460 [5]) of 5.75 µM. The GI50 [6] was 36.3 µM, the GI50 (K562) was 5.89 µM and the growth at 100 µM (MCF7 [7]) was 34%. The GI50 (OVCAR-4) was 10.7 µM, the GI50 (MDA-MB-231) was 30.2 µM and the GI50 [8] was 24 µM. The GI50 (SK-OV-3) was greater than 100 µM, the GI50 (MDA-MB-435) was greater than 100 µM and the GI50 (ACHN) was 5.13 µM. It also gave a growth at 100 µM (NCI-H460 [9]) of 17%, a GI50 (SF-539) of 30.2 µM and a GI50 (HOP-92) of 6.92 µM.
